From ChEMBL document CHEMBL1649548, “Pharmacodynamics of SMP-601 (PTZ601) against vancomycin-resistant Enterococcus faecium and methicillin-resistant Staphylococcus aureus in neutropenic murine thigh infection models” (Antimicrob Agents Chemother, 2009) come the findings set out here.

Values after ≈ are worked out from the molar mass of the structure shown. Active and inactive are the calls of the source. The calls are words filed in the database; no cut-off is given here.

Data set [1] has as its system Enterococcus faecium. As to the kind of experiment: Antibacterial activity against vancomycin-resistant Enterococcus faecium TL-3621 by broth microdilution method. In kind it is functional. In outline:
(§1)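 CLSI broth microdilution in cation-adjusted Mueller-Hinton broth; final inoculum approx. 10^5 CFU/well.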

Data set [2] is described as follows: fT>MIC required for inducing 2-log killing effect in methicillin-resistant Staphylococcus aureus SP-12249-infected mouse. Format: functional.
A short description of data set [3]: fT>MIC required for inducing 1-log killing effect in vancomycin-resistant Enterococcus faecium TL-3621-infected mouse. In kind it is functional. The essentials:
(§2)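 Neutropenic ICR mice (cyclophosphamide), thighs inoculated with ~10^5–10^6 CFU/ml in BHIB with 1% carrageenan 2 h before therapy. Total 2.5–640 mg/kg sc over 24 h in 1–12 doses, with cilastatin 100 mg/kg.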

Data set [4] can be described thus: fT>MIC required for bacteriostatic effect in vancomycin-resistant Enterococcus faecium TL-3273-infected mouse. Format: functional. The essentials:
as §2

Data set [5] concerns Enterococcus faecium. As to the kind of experiment: Antibacterial activity against vancomycin-resistant Enterococcus faecium TL-3273 by broth microdilution method. Format: functional. In outline: as §1
Data set [6] is described as follows: fT>MIC required for bacteriostatic effect in vancomycin-resistant Enterococcus faecium TL-3621-infected mouse. In kind it is functional. In outline: as §2
The nature of data set [7]: Protein binding in mouse serum at 100 ug/ml by ultrafiltration method. Format: ADME, cell-free. Conditions: read-out: PB (converted).
Data set [8] can be described thus: fT>MIC required for inducing 2-log killing effect in vancomycin-resistant Enterococcus faecium TL-3273-infected mouse. Format: functional. In outline:
as §2

The test system of data set [9] is Enterococcus faecium. As to the kind of experiment: Antibacterial activity against vancomycin-resistant Enterococcus faecium TL-3273 at 0.5 to 8 ug/mL by time-kill analysis in presence of 1% carrageenan. Format: functional, organism-based.
The nature of data set [10]: Protein binding in mouse serum at 30 ug/ml by ultrafiltration method. In kind it is ADME, cell-free. Conditions: read-out: PB (converted).
Data set [11] is described as follows: fT>MIC required for inducing 2-log killing effect in methicillin-resistant Staphylococcus aureus TL-3677-infected mouse. Format: functional.
Data set [12] in a line: fT>MIC required for inducing 2-log killing effect in vancomycin-resistant Enterococcus faecium TL-3621-infected mouse. In kind it is functional. The essentials: as §2
Data set [13] concerns Staphylococcus aureus. As to the kind of experiment: Antibacterial activity against methicillin-resistant Staphylococcus aureus SP-12249 by broth microdilution method. In kind it is functional. The essentials:
as §1

The nature of data set [14]: fT>MIC required for inducing 1-log killing effect in vancomycin-resistant Enterococcus faecium TL-3273-infected mouse. In kind it is functional. In outline:
as §2

Data set [15] can be described thus: fT>MIC required for inducing 1-log killing effect in methicillin-resistant Staphylococcus aureus SP-12249-infected mouse. In kind it is functional.
Data set [16] can be described thus: fT>MIC required for inducing 1-log killing effect in methicillin-resistant Staphylococcus aureus TL-3677-infected mouse. Format: functional.
The nature of data set [17]: fT>MIC required for bacteriostatic effect in methicillin-resistant Staphylococcus aureus SP-12249-infected mouse. Format: functional.
Data set [18] is described as follows: Protein binding in mouse serum at 10 ug/ml by ultrafiltration method. In kind it is ADME, cell-free. Conditions: read-out: PB (converted).
For data set [19], the system named is Enterococcus faecium. As to the kind of experiment: Antibacterial activity against vancomycin-resistant Enterococcus faecium TL-3273 infected in ICR mouse assessed as reduction in bacterial burden at 2.5 to 640 mg/kg, sc in presence of 1% carrageenan. In kind it is functional, organism-based. In outline:
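Male ICR mice made neutropenic with cyclophosphamide sc (150 mg/kg day −4, 100 mg/kg day −1). Thighs inoculated with ~10^5–10^6 CFU/ml in BHIB plus 1% carrageenan, 2 h before therapy. Total 2.5–640 mg/kg sc over 24 h in 1–12 divided doses, each with cilastatin 100 mg/kg. Thighs homogenised at 24 h, CFU plated; two mice (four thighs) per group.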

Data set [20] is described as follows: fT>MIC required for bacteriostatic effect in methicillin-resistant Staphylococcus aureus TL-3677-infected mouse. Format: functional.
The test system of data set [21] is Staphylococcus aureus. Put plainly: Antibacterial activity against methicillin-resistant Staphylococcus aureus TL-3677 by broth microdilution method. In kind it is functional. In outline: as §1

For `C[C@H]1C=C(c2csc(SC3=C(C(=O)O)N4C(=O)[C@H]([C@@H](C)O)[C@H]4[C@H]3C)n2)CN1` [RAZUPENEM], the MIC with Enterococcus faecium [1] came out at 2 µg/mL (≈ 4.91 µM); in the data set with Enterococcus faecium [5], 2 µg/mL (≈ 4.91 µM); in the data set on Staphylococcus aureus [13], 1 µg/mL (≈ 2.45 µM); against Staphylococcus aureus [21], 0.12 µg/mL (≈ 0.294 µM). Besides, the “fT>MIC” value in [2] stood at 37%; in [3], 14%; in data set [4], 9%; in data set [6] it was 10%; in data set [8] it was 16%; in data set [11], 32%. In addition, the “fT>MIC” value in data set [12] turned out to be 19%; in data set [14] it was 12%; in data set [15], 30%; in [16], 27%; in [17], 23%; in data set [20], 23%. Also, the fraction unbound at 100 ug/ml in data set [7] is 0.22. In addition, the result in the data set with Enterococcus faecium [9] and in the data set with Enterococcus faecium [19] was Active. Also, the fraction unbound at 30 ug/ml in [10] is 0.24. In addition, in data set [18], the fraction unbound at 10 ug/ml was 0.25.
